Results published in PubChem BioAssay.
The source made the active and inactive calls.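 Rule for the calls, unless noted: active = NADPH fluorescence slope more negative than the mean of all samples by about 3 SD, 99.7% confidence; inactive = the rest.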

Experiments:
[1] = inhibitors of TNFa-induced NFkB p65 translocation, primary screen, imaging, HUVEC, MLSMR starter and 10KST1 sets (AID 438;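 active = inhibition above 20% together with a positive visual image hit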;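 note: compound added about 3h40 before a 20 min TNFalpha stimulation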;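 for inhibition: signal is the nuclear over cytoplasmic p65 intensity ratio per well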); conditions: HUVEC TNFa-induced p65 nuclear translocation; cell count: measured here: nuclei count (cytotoxicity indicator), at 2.08 µM; inhibition: at 2 µM, stronger effect = higher value, 0% TNFa-plus-vehicle, 100% no-TNFa wells
[2] = reduction of polyQ htt aggregates in cells – imaging, exon1htt(103Q)mCFP cells, high-content imaging, primary screen (AID 483;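 active = visual image review flags a hit and inhibition of aggregation exceeds 20%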;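 note: compound exposure lasted 3 days before fixation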;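 for nuclei count: percent of the per-plate median nuclei count of sample wells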); conditions: exon1htt(103Q)mCFP cell line, aggregate imaging, at 2 µM; inhibition of aggregation: stronger effect = higher value; nuclei count: measured here: cell count, toxicity
[3] = endothelial E-selectin expression blockers – imaging, HUVEC, immunofluorescence, MLSMR starter and 10KST1 sets, primary screen (AID 487;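 active = visually confirmed hit in the image check and inhibition above 20%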;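 for inhibition: signal is fraction of cell area covered by stained E-selectin grains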;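 for nuclei count: 100% = median nuclei count of all wells on the same plate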); conditions: HUVEC TNFalpha-induced E-selectin immunofluorescence imaging, at 2 µM; inhibition: stronger effect = higher value; nuclei count: measured here: cell number, toxicity
[4] = molecular target: Voltage-gated potassium channel subunit beta-2 (Rattus norvegicus) (UniProt P62483); assay: inhibitors of rat Kvbeta2 reductase activity – biochemical, NADPH fluorescence, primary screen (AID 622;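 active = fluorescence slope higher than the sample average by over 3 SD, cut at about -0.22 in these data, passing the limit was not always enough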;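 note: slope of raw intensity against log time taken from 70 to 1610 s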); conditions: recombinant KvBeta, 4-cyanobenzaldehyde reduction, at 10 µM, stronger effect = higher value
Sequence of Voltage-gated potassium channel subunit beta-2 (Rattus norvegicus) (P62483 whole entry, looked up): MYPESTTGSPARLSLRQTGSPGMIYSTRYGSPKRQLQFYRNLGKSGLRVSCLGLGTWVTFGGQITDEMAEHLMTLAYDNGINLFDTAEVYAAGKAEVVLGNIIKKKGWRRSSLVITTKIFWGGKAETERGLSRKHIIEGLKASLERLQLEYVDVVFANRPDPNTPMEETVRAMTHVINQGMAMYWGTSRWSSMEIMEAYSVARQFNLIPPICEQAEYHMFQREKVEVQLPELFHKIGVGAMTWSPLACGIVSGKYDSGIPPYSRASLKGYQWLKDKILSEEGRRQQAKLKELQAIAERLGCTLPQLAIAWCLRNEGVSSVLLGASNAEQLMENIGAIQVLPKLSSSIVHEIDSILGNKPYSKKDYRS

[5] = molecular target: Voltage-gated potassium channel subunit beta-2 (Rattus norvegicus) (UniProt P62483); assay: enhancers of rat Kvbeta2 NADPH turnover – biochemical, NADPH fluorescence, primary screen (AID 623); conditions: Recombinant KvBeta, NADPH fluorescence decrease slope, 10 min; at 10 µM; stronger effect = lower value;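 note: fluorescence intensity change per second fitted from 20 to 320 s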
[6] = molecular target: Muscarinic acetylcholine receptor M4 (Homo sapiens) (UniProt P08173); assay: M4-linked GIRK flux change, two-sided – cell-based, HEK293 M4/GIRK, thallium flux, BTC-AM, M4 allosteric agonist project, primary screen (AID 625;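 active = fluorescence slope after compound addition differing from the mean of all tested samples at 99.7% confidence, mostly higher but some lower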;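 note: thallium influx through GIRK channels coupled to M4 in HEK293 cells with BTC-AM dye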); conditions: at 10 µM, actives lie on both sides
Sequence of Muscarinic acetylcholine receptor M4 (Homo sapiens) (P08173 whole entry, looked up): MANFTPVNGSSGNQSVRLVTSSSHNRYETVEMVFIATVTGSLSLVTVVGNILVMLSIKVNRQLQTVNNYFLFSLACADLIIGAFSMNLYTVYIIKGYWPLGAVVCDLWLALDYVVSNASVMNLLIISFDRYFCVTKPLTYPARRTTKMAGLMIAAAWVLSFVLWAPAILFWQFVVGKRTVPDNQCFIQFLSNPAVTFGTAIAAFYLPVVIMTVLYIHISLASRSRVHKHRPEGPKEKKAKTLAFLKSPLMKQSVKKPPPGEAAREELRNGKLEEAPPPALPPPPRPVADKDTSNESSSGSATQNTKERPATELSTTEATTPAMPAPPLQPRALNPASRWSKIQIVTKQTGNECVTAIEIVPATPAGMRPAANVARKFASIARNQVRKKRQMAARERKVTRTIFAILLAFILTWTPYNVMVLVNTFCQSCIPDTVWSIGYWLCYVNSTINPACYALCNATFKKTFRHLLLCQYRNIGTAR
Method in brief: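 Material – HEK293 cells with M4 receptor and GIRK channels · Buffer or medium – pH 7.3 thallium assay buffer · Doses – one dose, 10 µM final · Timing – cells overnight at 37 °C, BTC-AM loading 1 h, reads 2 min total · Measured by – kinetic fluorescence with BTC-AM dye · Controls – carbachol and DMSO controls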

[7] = blockers of RIG-like receptor reporter activation – cell-based, Sendai virus stimulus, luciferase, 10K MLSCN set, TLR/RLR signaling modifier project, primary screen (AID 602276;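 active = inhibition at or above 50% at 10 µM; inactive = inhibition below 50%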;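 note: firefly luciferase from ISG56 promoter only with Renilla not read in this screen; 0% = Sendai virus plus DMSO and 100% = medium plus DMSO without virus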); conditions: HEK293 RL24 IRF3 luciferase reporter, at 10 µM, stronger effect = higher value
[8] = TLR3 IRF3 reporter activation blockers – cell-based, poly I:C stimulus, luciferase, 10K MLSCN set, primary screen (AID 602277;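 active = inhibition of the reporter signal at or above 50%; inactive = inhibition below 50%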); conditions: HEK293-TLR3 RL24 IRF3 luciferase reporter, at 10 µM, stronger effect = higher value

Row | Structure (SMILES) | cell count [1] | inhibition [1] | inhibition of aggregation [2] | nuclei count [2] | inhibition [3] | nuclei count [3] | fluorescence slope [4] | NADPH fluorescence slope [5] | fluorescence slope [6] | inhibition [7] | inhibition [8]
1 | CCN(CCNC(=O)C1CCN(S(=O)(=O)CC)CC1)c1ccccc1 | 446 | -14.7% (inactive) | 5.7% (inactive) | 86.2% | -93.7% (inactive) | 106% | -0.254 (inactive) | -2.8e-05 (inactive) | 0.00662 (inactive) | 15.8% (inactive) | 11.8% (inactive)
2 | COc1ccc(CC(NC(C)=O)C(=O)NC2CCN(C(=O)Nc3ccc(C#N)cc3)CC2)cc1OC (centres undefined) | 312 | -1.9% (inactive) | -14.4% (inactive) | 102% | -29.9% (inactive) | 112% | -0.415 (inactive) | 8.5e-05 (inactive) | 0.00714 (inactive) | 14.2% (inactive) | 14.3% (inactive)
3 | CCN(CC)S(=O)(=O)N1CCC(C(=O)NCC2COc3ccccc3O2)CC1 (centres undefined) | 616 | 17% (inactive) | -12.4% (inactive) | 88.5% | -27.8% (inactive) | 115% | -0.494 (inactive) | 2.9e-05 (inactive) | 0.00755 (inactive) | -4.12% (inactive) | 1.83% (inactive)
4 | CCOc1ccccc1Nc1nc2ccccc2[nH]1 | 327 | 1.2% (inactive) | 5.9% (inactive) | 111% | 2.9% (inactive) | 109% | -0.524 (inactive) | -0.000156 (active) | 0.00599 (inactive) | -18.9% (inactive) | -39.8% (inactive)
5 | Cn1c(Cc2ccccc2)nnc1SCC(=O)NC1CCCCC1 | 327 | -2.3% (inactive) | -1% (inactive) | 94.8% | -136% (inactive) | 120% | -0.0696 (active) | -3.5e-05 (inactive) | 0.0079 (inactive) | 16.3% (inactive) | 0.751% (inactive)
6 | CC(=O)c1cccc(NC(=O)c2ccc(NS(C)(=O)=O)cc2)c1 | 486 | -8.9% (inactive) | 9% (inactive) | 94.4% | 32.6% (inactive) | 98.5% | -0.444 (inactive) | -5.1e-05 (inactive) | 0.00538 (inactive) | 12.2% (inactive) | 15.9% (inactive)
7 | COCC(=O)Nc1sc2c(c1C(=O)OC)C(C(=O)OC)CC2 (centres undefined) | 403 | -3.4% (inactive) | -1.9% (inactive) | 93.9% | 9.9% (inactive) | 105% | -0.481 (inactive) | 7e-05 (inactive) | 0.00577 (inactive) | -8.7% (inactive) | 0.35% (inactive)
8 | FC(F)(F)C(F)(F)C(F)(F)c1nnc2ccc(N3CCOCC3)nn12 | 420 | 7.9% (inactive) | -8.6% (inactive) | 102% | -41.2% (inactive) | 111% | -0.51 (inactive) | 7.7e-05 (inactive) | 0.0046 (inactive) | -12% (inactive) | -3.61% (inactive)
9 | Cc1nc2ccc(NC(=O)N3CCOCC3)cc2s1 | 416 | 0.5% (inactive) | -0.3% (inactive) | 96.2% | -51% (inactive) | 109% | -0.497 (inactive) | 8.6e-06 (inactive) | 0.00618 (inactive) | 10.7% (inactive) | 8.12% (inactive)
10 | O=S(=O)(NCC1CCCO1)c1ccc(S(=O)(=O)N2CCc3ccccc3C2)cc1 (centres undefined) | 685 | -4.3% (inactive) | -21.6% (inactive) | 97.8% | -132% (inactive) | 140% | -0.525 (inactive) | -3.8e-05 (inactive) | 0.00466 (inactive) | 19.5% (inactive) | 19.5% (inactive)
11 | O=C(OCc1cc2ccccc2[nH]c1=O)c1ccncc1 | 826 | -3.9% (inactive) | 25.6% (inactive) | 104% | -66% (inactive) | 115% | -0.536 (inactive) | -4.4e-05 (inactive) | 0.00554 (inactive) | 19.9% (inactive) | 23.1% (inactive)
12 | CC1(C)CC(=O)C2=C(C1)N(Cc1ccco1)C(=O)C2(NC(=O)C1CCCCC1)C(F)(F)F (centres undefined) | 670 | -2.6% (inactive) | 9.8% (inactive) | 111% | -51% (inactive) | 116% | -0.453 (inactive) | -6.1e-05 (inactive) | 0.00581 (inactive) | 16.7% (inactive) | 21.1% (inactive)
13 | Nc1nc(SCCOc2ccccc2)n[nH]1 | 256 | -3% (inactive) | 18.6% (inactive) | 76.7% | -41.8% (inactive) | 105% | -0.571 (inactive) | -1.8e-05 (inactive) | 0.00618 (inactive) | 4.33% (inactive) | 3.33% (inactive)
14 | Cc1ccc(-c2nn3c(=O)c(C)nnc3s2)cc1 | 571 | -19.6% (inactive) | -0.2% (inactive) | 98.1% | 3.6% (inactive) | 108% | -0.309 (inactive) | -4.6e-06 (inactive) | 0.0056 (inactive) | -12.3% (inactive) | -53.9% (inactive)
15 | O=C(O)C1C2CCC(C2)C1C(=O)NCCCn1ccnc1 (centres undefined) | 486 | 0% (inactive) | 18.3% (inactive) | 72.3% | 65.4% (active) | 65.1% | -0.491 (inactive) | -8.2e-05 (inactive) | 0.0041 (inactive) | -12.1% (inactive) | -16.7% (inactive)
16 | O=C(Nc1ncnc2sc3c(c12)CCCCC3)c1ccco1 | 260 | -7% (inactive) | 32.4% (active) | 85.3% | 62.2% (inactive) | 65.2% | -0.542 (inactive) | -1.4e-05 (inactive) | 0.0064 (inactive) | 21.8% (inactive) | 22.6% (inactive)
17 | CCc1ccc(NC(=O)c2cc(-c3ccco3)on2)cc1 | 382 | -5.1% (inactive) | 7.7% (inactive) | 99.2% | 6.4% (inactive) | 93.1% | -0.44 (inactive) | -4.3e-05 (inactive) | 0.00523 (inactive) | -42.1% (inactive) | -129% (inactive)
18 | O=C(O)CCN1C(=O)c2ccccc2C1=O | 325 | 5.2% (inactive) | -1.9% (inactive) | 91.2% | -54.5% (inactive) | 107% | -0.585 (inactive) | -3e-05 (inactive) | 0.00348 (inactive) | 14.6% (inactive) | 6.42% (inactive)
19 | COc1nc(N2CCOCC2)nc(-n2cccc2)n1 | 534 | -4.1% (inactive) | 3% (inactive) | 99.6% | 52.3% (inactive) | 80.1% | -0.547 (inactive) | -7.1e-05 (inactive) | 0.00492 (inactive) | 2.29% (inactive) | 4.71% (inactive)
20 | CCCOc1nc(N)c(C#N)c(-c2ccccc2F)c1C#N | 359 | 1.2% (inactive) | 10.7% (inactive) | 98.5% | -22.8% (inactive) | 99.6% | -0.547 (inactive) | 2.2e-05 (inactive) | 0.00463 (inactive) | 9.25% (inactive) | 14% (inactive)
21 | COc1ccc(C2C3=C(CC(C)(C)CC3=O)Oc3ncn4nc(-c5cccnc5)nc4c32)cc1 (centres undefined) | 474 | 2.7% (inactive) | 2% (inactive) | 83.8% | -78.2% (inactive) | 144% | -0.327 (inactive) | -2.3e-05 (inactive) | 0.00713 (inactive) | -0.431% (inactive) | 17.2% (inactive)
22 | CCn1c(=O)cc(SCC(=O)Nc2cccnc2)c2ccccc21 | 369 | -8.6% (inactive) | 4.3% (inactive) | 101% | -15.9% (inactive) | 116% | -0.463 (inactive) | 2.2e-05 (inactive) | 0.00646 (inactive) | 2.11% (inactive) | -5.54% (inactive)
23 | O=C(O)c1ccccc1C(=O)Nc1ccccc1 | 476 | -6% (inactive) | -8.6% (inactive) | 82.7% | -88.4% (inactive) | 143% | -0.5 (inactive) | -0.000287 (inactive) | 0.00478 (inactive) | 5.22% (inactive) | 8.4% (inactive)
24 | COC(=O)Cn1c(C)nc2c(sc3nc(C)cc(C)c32)c1=O | 674 | -5% (inactive) | 14.7% (inactive) | 81.2% | 16% (inactive) | 100% | -0.603 (inactive) | -2e-05 (inactive) | 0.00473 (inactive) | -40.7% (inactive) | -91.2% (inactive)
25 | Cc1ccc(S(=O)(=O)NCCNC(=O)c2ccccc2)cc1 | 212 | -4.9% (inactive) | 10.3% (inactive) | 97.8% | -38.2% (inactive) | 93.6% | -0.282 (inactive) | -4.2e-05 (inactive) | 0.00552 (inactive) | 13.4% (inactive) | 10.4% (inactive)
26 | CCOc1ccccc1NC(=O)CSc1c(C)n[nH]c1C | 333 | -2% (inactive) | -21.4% (inactive) | 120% | -17.1% (inactive) | 113% | -0.548 (inactive) | -1.7e-05 (inactive) | 0.00526 (inactive) | 1.91% (inactive) | 15.3% (inactive)
27 | CC(=O)Nc1ccc(NC(=O)c2ccccc2F)cc1 | 345 | -4.6% (inactive) | 1.3% (inactive) | 102% | -14.4% (inactive) | 116% | -0.556 (inactive) | -1.7e-05 (inactive) | 0.00528 (inactive) | -10.5% (inactive) | -55% (inactive)
28 | CCS(=O)(=O)N1CCC(C(=O)NCc2cccs2)CC1 | 683 | -5.9% (inactive) | 12.4% (inactive) | 77.5% | -111% (inactive) | 102% | -0.549 (inactive) | -2e-05 (inactive) | 0.00636 (inactive) | 5.97% (inactive) | 13.7% (inactive)
29 | Cc1c(NC(=O)C2CCCNC2=O)c(=O)n(-c2ccccc2)n1C (centres undefined) | 394 | -2.2% (inactive) | -1.6% (inactive) | 101% | -36.5% (inactive) | 106% | -0.495 (inactive) | 3.2e-05 (inactive) | 0.00472 (inactive) | 11.5% (inactive) | 6.36% (inactive)
